Data as given in ChEMBL document CHEMBL2380270, “Radiosynthesis and first evaluation in mice of [(18)F]NS14490 for molecular imaging of α7 nicotinic acetylcholine receptors” (Bioorg Med Chem, 2013).

Key:
[1] = tested on: Mus musculus; assay: Biodistribution in CD1 mouse small intestine at 200 to 300 kBq, iv measured at 30 mins by gamma counting analysis; type: ADME, organism-based; details: in vivo, 0.5 h
Outline: (§1)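 Female CD-1 mice received 200–300 kBq [18F]radiotracer intravenously. Blood and urine were sampled under anaesthesia, then mice were killed by cervical dislocation at 5, 15, 30 or 60 min p.i. (n = 3; control at 60 min n = 7). Organs were removed and weighed, activity was gamma-counted, and uptake was expressed as % injected dose per g wet tissue.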

[2] = tested on: Brain; assay: Biodistribution in CD1 mouse brain at 200 to 300 kBq, iv measured at 30 mins by gamma counting analysis; type: ADME, organism-based; details: in vivo, 0.5 h
Outline: (§2)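 Female CD-1 mice, 200–300 kBq radiotracer given iv, n = 3 per time point. Animals anaesthetised for blood and urine sampling, then killed by cervical dislocation at 5, 15, 30 or 60 min p.i. Organs removed, weighed and gamma-counted; uptake expressed as % injected dose per g wet tissue.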

[3] = tested on: Femur; assay: Biodistribution in CD1 mouse femur at 200 to 300 kBq, iv measured at 15 mins by gamma counting analysis; type: ADME, organism-based; details: in vivo, 0.25 h; outline: as §2
[4] = tested on: Spleen; assay: Biodistribution in CD1 mouse spleen at 200 to 300 kBq, iv measured at 15 mins by gamma counting analysis; type: ADME, organism-based; details: in vivo, 0.25 h; outline: as §1
[5] = tested on: Kidney; assay: Biodistribution in CD1 mouse kidney at 200 to 300 kBq, iv measured at 15 mins by gamma counting analysis; type: ADME, organism-based; details: in vivo, 0.25 h; outline: as §2
[6] = tested on: Liver; assay: Biodistribution in CD1 mouse liver at 200 to 300 kBq, iv measured at 15 mins by gamma counting analysis; type: ADME, organism-based; details: in vivo, 0.25 h; outline: as §1
[7] = tested on: Mus musculus; assay: Biodistribution in CD1 mouse large intestine at 200 to 300 kBq, iv measured at 15 mins by gamma counting analysis; type: ADME, organism-based; details: in vivo, 0.25 h; outline: as §2
[8] = tested on: Heart; assay: Biodistribution in CD1 mouse heart at 200 to 300 kBq, iv measured at 15 mins by gamma counting analysis; type: ADME, organism-based; details: in vivo, 0.25 h; outline: as §2
[9] = tested on: Brain; assay: Biodistribution in CD1 mouse brain at 200 to 300 kBq, iv measured at 15 mins by gamma counting analysis; type: ADME, organism-based; details: in vivo, 0.25 h; outline: as §2
[10] = tested on: Muscle tissue; assay: Biodistribution in CD1 mouse muscle at 200 to 300 kBq, iv measured at 5 mins by gamma counting analysis; type: ADME, organism-based; details: in vivo; outline: as §1
[11] = tested on: Zone of skin; assay: Biodistribution in CD1 mouse skin at 200 to 300 kBq, iv measured at 5 mins by gamma counting analysis; type: ADME, organism-based; details: in vivo; outline: as §1
[12] = tested on: Mus musculus; assay: Biodistribution in CD1 mouse adrenal at 200 to 300 kBq, iv measured at 5 mins by gamma counting analysis; type: ADME, organism-based, Adrenal gland; details: in vivo; outline: as §2
[13] = tested on: Pancreas; assay: Biodistribution in CD1 mouse pancreas at 200 to 300 kBq, iv measured at 5 mins by gamma counting analysis; type: ADME, organism-based; details: in vivo; outline: as §1
[14] = tested on: Urinary bladder; assay: Biodistribution in CD1 mouse bladder at 200 to 300 kBq, iv measured at 5 mins by gamma counting analysis; type: ADME, organism-based; details: in vivo; outline: as §2
[15] = tested on: Mus musculus; assay: Biodistribution in CD1 mouse small intestine at 200 to 300 kBq, iv measured at 5 mins by gamma counting analysis; type: ADME, organism-based; details: in vivo; outline: as §1
[16] = tested on: Brain; assay: Biodistribution in CD1 mouse brain at 200 to 300 kBq, iv measured at 5 mins by gamma counting analysis; type: ADME, organism-based; details: in vivo; outline: as §2
[17] = tested on: Heart; assay: Biodistribution in CD1 mouse heart at 200 to 300 kBq, iv measured at 5 mins by gamma counting analysis; type: ADME, organism-based; details: in vivo; outline: as §2
[18] = tested on: Mus musculus; assay: Biodistribution in CD1 mouse thymus at 200 to 300 kBq, iv measured at 60 mins by gamma counting analysis in presence of SSR180711; type: ADME, organism-based; details: in vivo, 1 h
Outline: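 Female CD-1 mice given 200–300 kBq tracer intravenously. Animals anaesthetised for blood and urine sampling, then killed by cervical dislocation at 5, 15, 30 or 60 min (n = 3 per time; n = 7 at 60 min). Organs removed and weighed, activity gamma-counted, expressed as % injected dose per g wet weight. Blocking arm: 10 mg/kg i.p. in 0.9% saline, 10 min before tracer; two-tailed unpaired t test versus control.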

[19] = tested on: Spleen; assay: Biodistribution in CD1 mouse spleen at 200 to 300 kBq, iv measured at 60 mins by gamma counting analysis in presence of SSR180711; type: ADME, organism-based; details: in vivo, 1 h
Outline: (§3)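 Blocking design in female CD-1 mice, n = 7 per group. The blocker was given at 10 mg kg^-1 i.p. in 0.9% saline 10 min before i.v. 200–300 kBq [18F]radiotracer. Mice were killed at 60 min p.i. and organs weighed and gamma-counted as % ID per g wet weight. Blocked groups were compared with controls by two-tailed independent Student's t test.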

[20] = tested on: Lung; assay: Biodistribution in CD1 mouse lung at 200 to 300 kBq, iv measured at 60 mins by gamma counting analysis in presence of SSR180711; type: ADME, organism-based; details: in vivo, 1 h; outline: as §3
[21] = tested on: Pancreas; assay: Biodistribution in CD1 mouse pancreas at 200 to 300 kBq, iv measured at 60 mins by gamma counting analysis; type: ADME, organism-based; details: in vivo, 1 h; outline: as §1
[22] = tested on: Kidney; assay: Biodistribution in CD1 mouse kidney at 200 to 300 kBq, iv measured at 60 mins by gamma counting analysis; type: ADME, organism-based; details: in vivo, 1 h; outline: as §2
[23] = tested on: Liver; assay: Biodistribution in CD1 mouse liver at 200 to 300 kBq, iv measured at 60 mins by gamma counting analysis; type: ADME, organism-based; details: in vivo, 1 h; outline: as §1
[24] = tested on: Mus musculus; assay: Biodistribution in CD1 mouse adrenal at 200 to 300 kBq, iv measured at 30 mins by gamma counting analysis; type: ADME, organism-based, Adrenal gland; details: in vivo, 0.5 h; outline: as §2
[25] = tested on: Pancreas; assay: Biodistribution in CD1 mouse pancreas at 200 to 300 kBq, iv measured at 30 mins by gamma counting analysis; type: ADME, organism-based; details: in vivo, 0.5 h; outline: as §1
[26] = tested on: Mus musculus; assay: Biodistribution in CD1 mouse thymus at 200 to 300 kBq, iv measured at 30 mins by gamma counting analysis; type: ADME, organism-based; details: in vivo, 0.5 h; outline: as §1

SMILES: O=C(Oc1ccc(Br)cc1)N1CCN2CCC1CC2 [SSR180711]
- Drug uptake [1]: 11 % ID/g
- Drug uptake [2]: 0.18 % ID/g
- Drug uptake [3]: 2.15 % ID/g
- Drug uptake [4]: 8.23 % ID/g
- Drug uptake [5]: 10.6 % ID/g
- Drug uptake [6]: 9.39 % ID/g
- Drug uptake [7]: 2.65 % ID/g
- Drug uptake [8]: 2.96 % ID/g
- Drug uptake [9]: 0.24 % ID/g
- Drug uptake [10]: 1.59 % ID/g
- Drug uptake [11]: 0.81 % ID/g
- Drug uptake [12]: 5.78 % ID/g
- Drug uptake [13]: 5.16 % ID/g
- Drug uptake [14]: 1.27 % ID/g
- Drug uptake [15]: 3.44 % ID/g
- Drug uptake [16]: 0.16 % ID/g
- Drug uptake [17]: 3.35 % ID/g
- Drug uptake [18]: 2.47 % ID/g
- Drug uptake [19]: 7.53 % ID/g
- Drug uptake [20]: 4.41 % ID/g
- Drug uptake [21]: 3.12 % ID/g
- Drug uptake [22]: 10.4 % ID/g
- Drug uptake [23]: 7.79 % ID/g
- Drug uptake [24]: 4.61 % ID/g
- Drug uptake [25]: 4.2 % ID/g
- Drug uptake [26]: 2.6 % ID/g
